L major viab: Leishmania major promastigote growth inhibition, primary screen; Leishmania major promastigotes, resazurin fluorescence viability; inhibition, % at 10 µM; actives 9% (n = 200,000); in the data active = inhibition above about 50%;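 note: promastigotes grown with compound for 44 hours at 28 °C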
Mdm2 MdmX PPI: inhibitors of human Mdm2-MdmX association, primary screen, cell-based, luminescence, split luciferase, SaOS-2, uHTS; SaOS-2 split-luciferase Mdm2/MdmX complementation; inhibition, % at 8 µM; actives 3% (n = 330,000); AID 485346, 2010;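 active = inhibition of at least 50% at 8 µM in the primary screen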
Target sequence (O15151 whole entry, looked up): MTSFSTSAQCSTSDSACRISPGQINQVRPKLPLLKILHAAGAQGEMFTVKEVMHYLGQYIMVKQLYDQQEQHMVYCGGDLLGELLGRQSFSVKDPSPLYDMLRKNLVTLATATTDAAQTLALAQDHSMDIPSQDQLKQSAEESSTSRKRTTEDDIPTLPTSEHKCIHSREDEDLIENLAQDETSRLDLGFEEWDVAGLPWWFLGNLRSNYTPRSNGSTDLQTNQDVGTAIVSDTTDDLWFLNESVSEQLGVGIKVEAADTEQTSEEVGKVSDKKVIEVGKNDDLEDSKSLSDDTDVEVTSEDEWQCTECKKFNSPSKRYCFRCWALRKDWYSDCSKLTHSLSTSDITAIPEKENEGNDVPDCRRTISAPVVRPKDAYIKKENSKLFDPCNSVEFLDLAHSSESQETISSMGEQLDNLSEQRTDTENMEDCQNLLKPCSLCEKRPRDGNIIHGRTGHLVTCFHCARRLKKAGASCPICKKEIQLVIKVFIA
Target sequence (Q00987 whole entry, looked up): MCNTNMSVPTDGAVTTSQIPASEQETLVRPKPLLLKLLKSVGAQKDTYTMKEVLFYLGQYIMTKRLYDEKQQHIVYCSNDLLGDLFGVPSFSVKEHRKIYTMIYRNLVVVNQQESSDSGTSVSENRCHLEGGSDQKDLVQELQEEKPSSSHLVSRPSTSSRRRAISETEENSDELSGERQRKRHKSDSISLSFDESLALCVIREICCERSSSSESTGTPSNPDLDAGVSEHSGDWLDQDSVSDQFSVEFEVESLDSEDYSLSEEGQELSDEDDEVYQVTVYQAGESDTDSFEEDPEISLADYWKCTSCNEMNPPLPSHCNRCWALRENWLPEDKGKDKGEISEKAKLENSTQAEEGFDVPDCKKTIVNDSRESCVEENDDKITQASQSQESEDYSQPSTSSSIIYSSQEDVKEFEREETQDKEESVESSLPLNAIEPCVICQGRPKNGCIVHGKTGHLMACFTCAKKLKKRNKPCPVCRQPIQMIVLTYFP
SKKanGAS inh: S. pyogenes SKKanGAS growth inhibitors in kanamycin, primary screen, streptokinase expression inhibitor project, SKKanGAS strain, BacTiter-Glo luminescence; AID 1662, 2009; inhibition, % at 7.5 µM; 6 h; actives 1.3% (n = 300,000);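 active = mean replicate score, as percent of positive control median, at least 50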;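 note: strain carries kanamycin resistance gene driven by streptokinase promoter and grows in 40 µg/ml kanamycin; loss of luminescence reflects streptokinase promoter inhibition or plain growth inhibition; 0% = median of DMSO wells and 100% = positive control at its reference dose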
T cruzi repl: inhibitors of intracellular T. cruzi growth, primary screen, luminescence, NIH3T3 host cells | T. cruzi beta-gal in NIH3T3, 90 h | inhibition, % (test concentration not listed) | actives 1.4% (n = 300,000);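 active = mean inhibition across valid replicates above about 55%, limit read from the data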;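 note: signal also drops with host cell toxicity which is not excluded here; 0% = plate median of DMSO wells and 100% = zero luminescence signal; higher percent means less beta-gal luminescence so fewer parasites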
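compound dosing = single 50 nL compound addition per well in DMSO | material = NIH/3T3 host cells with β-galactosidase reporter T. cruzi | input = 5,000 host fibroblasts per well | timing = ≥90 h infection period, 3 h prior cell attachment | read-out basis = percent inhibition of parasite-derived β-gal signal | detection = GalScreen β-gal luminescence, detergent lysis, 60 min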
Beta apoptosis: inhibitors of cytokine-induced beta cell apoptosis, primary screen, luminescence; INS-1E cytokine-induced death, ATP luminescence, 48 h; percent of positive-control rescue, neutral wells zero; protection from apoptosis, % (concentration not given with the values); actives 0.8% (n = 300,000);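 active = Every replicate reaches about 75%, or at least half do and their mean reaches it too, limit read from the data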;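 note: 0% = cytokine-treated negative control wells and 100% = positive control rescue; higher means more ATP so stronger rescue from cytokine killing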
CSC inhib: cancer stem cell viability inhibitors, primary screen, luminescence; cancer stem cell-like cells viability; inhibition, % at 7.5 µM; actives 1.1% (n = 300,000); in the data active = inhibition above about 75%; tested in HMLE shEcad cells
* hit, by the source's call; x = not tested or not shown. Shown are actives, neighbours in structure and some others; about 9.4% of the full set was active somewhere.

SMILES	L major viab	Mdm2 MdmX PPI	SKKanGAS inh	T cruzi repl	Beta apoptosis	CSC inhib
O=C(Nc1cccnc1Cl)c1cc(-c2ccc(O)cc2)on1	x	-19	21	-16	x	-5
OC(CN1CCN(Cc2ccccc2)CC1)Cn1c2ccccc2c2ccccc21 (stereo unspecified)	81*	30	13	13	-4	25
CC(C)CCC(C(=O)NC(C)c1ccccc1)C(=O)NC(C)c1ccccc1 (stereo unspecified)	x	2	10	-8	1	-3
Nc1ncnc2c1ncn2[C@@H]1O[C@H](CNCc2ccccc2OCc2ccc(Cl)cc2Cl)[C@@H](O)[C@H]1O	x	18	x	x	4	x
CCOC(=O)C1CCN(Cc2cc(=O)n3c(-c4ccccc4)csc3n2)CC1	88*	-24	-3	21	-1	-10
CCN(CC(=O)NCCc1ccccc1)S(=O)(=O)c1ccc(Br)cc1	5	-7	3	7	x	x
OC1CCCN(Cc2cccc3ccccc23)C1 (stereo unspecified)	-5	3	x	x	-1	4
O=C(CSc1nc2c(sc3ccccc32)c(=O)n1CCCN1CCOCC1)NCC1CCCO1 (stereo unspecified)	2	-26	1	-2	1	1
Cc1[nH]n(-c2ccccc2)c(=O)c1C(C[N+](=O)[O-])c1ccc(Br)cc1 (stereo unspecified)	100*	-9	9	-6	x	35
CCOc1ccc(Cl)cc1S(=O)(=O)N1CCN(c2ccc(F)cc2)CC1	3	-3	-10	23	3	0
CC(=O)N1CCc2cc(N=NC3=C(O)CC(C)(C)CC3=O)ccc21	-3	-44	12	5	0	-7
CCCSc1nnc(-c2cccc(S(=O)(=O)N(C)C)c2)n1-c1cc(OC)ccc1OC	53*	22	0	7	0	-5
CN1/C(=C\C(=O)C[n+]2cccc(C(N)=O)c2)C(C)(C)c2ccccc21	0	5	-9	-27	x	-4
CCN(CC)CCN(CC)Cc1ccccc1Br	96*	-1	1	0	-5	-3
COc1cc(CNC(C)(C)CO)cc(Br)c1OCc1ccc(Cl)cc1	98*	49	-7	39	1	35
O=[N+]([O-])c1ccccc1N/N=C/c1cccc(O)c1O	x	-35	5	-24	20	86*
Nc1ccn([C@@H]2O[C@H](CO)[C@@H](O)[C@@H]2O)c(=O)n1	-9	x	-2	6	8	60
CCc1ccc(NC(=S)N(CCCN2CCOCC2)Cc2ccco2)cc1	-1	-8	3	-8	-4	10
COc1cccc(C(=O)N2CCC(n3nccc3NC(=O)CCOc3ccccc3)CC2)c1	x	-3	2	4	2	7
O=C(Cc1ccc(Cl)cc1)NCCc1cnc[nH]1	x	16	-2	36	-13	2
CC(C(=O)Nc1ccc(OCc2ccccc2)cc1)N1CCCC1 (stereo unspecified)	19	-3	3	2	-6	-5
COc1cc(OC)c(NC(C)C(=O)N2CCCC2)cc1Cl (stereo unspecified)	2	2	1	-10	-6	-14
FC(F)(F)c1ccc(NC(=S)NC2CCCCC2)cc1	9	12	16	33	12	35
O=C(NCc1cccnc1)c1sc2cc(Cl)ccc2c1Cl	82*	23	-12	42	-12	-4
Cn1cc([N+](=O)[O-])c(C(=O)N2CCN(Cc3ccc4c(c3)OCO4)CC2)n1	x	22	1	-29	-9	18
SMILES	L major viab	Mdm2 MdmX PPI	SKKanGAS inh	T cruzi repl	Beta apoptosis	CSC inhib
Cc1ccccc1NC(=O)COC(=O)/C=C/c1cn(-c2ccccc2)nc1-c1cccnc1	53*	-6	-8	-7	-5	1
CC1CCC(C(C)C)C(OC(=O)CSc2nccc(=O)[nH]2)C1 (stereo unspecified)	-5	3	8	-20	1	x
Cc1cccc(N2C(=O)c3cccc4c(N5CCCCC5)c([N+](=O)[O-])cc(c34)C2=O)c1C	89*	18	5	-29	x	13
COc1ccc2cc(C(=O)NCc3ccccc3)c(=Nc3ccc(C(=O)O)cc3)oc2c1	-7	9	59*	3	10	4
CCOC(=O)C1(Cc2ccccc2)CCN(C2Cc3ccccc3C2)CC1	83*	6	4	36	-3	21
Nc1ncccc1OCc1ccc(Cl)c(Cl)c1	x	-53	-3	2	5	27
CC(C)(C)NC(=O)Cn1c(=O)oc2cc(S(=O)(=O)N3CCc4ccccc43)ccc21	98*	-9	3	11	-2	-6
CCOC(=O)C1CCN(Cc2cnc(Oc3ccc(C(C)(C)C)cc3)s2)CC1	91*	12	6	13	-1	-5
O=C(Cc1ccc(Br)cc1)NNC(=O)Nc1ccc(Cl)cc1	72*	-13	2	-4	1	4
Cc1ccc(/C=N/NC(=O)Cc2ccc(Cl)cc2)s1	x	-2	-8	-11	-5	26
COc1cc(/C=C2\CC/C(=C\c3cc(OC)c(OC)c(OC)c3)C2=O)cc(OC)c1OC	96*	32	21	35	8	4
COc1cc(CC(=O)Nc2ccccc2N2CCCCC2)cc(OC)c1OC	7	3	7	16	-1	x
NS(=O)(=O)c1ccc(CCNCc2cccnc2)cc1	x	20	0	1	-4	-18
CCOC(=O)C1=C(O)/C(=C/c2cccc(OC)c2O)N=C1C	63*	-27	11	-9	x	-9
Cc1onc(-c2cccc(Cl)c2Cl)c1C(=O)O/N=C(\N)c1ccc([N+](=O)[O-])o1	x	48	9	78*	15	16
Cc1ccc(S(=O)(=O)N2C[C@@H]3[C@H]4CC[C@H](C4)[C@@H]3[C@@H](C)[C@@H]2c2cn(Cc3ccccc3)c3ccc(F)cc23)cc1	x	32	x	x	x	x
COc1ccc(C)cc1S(=O)(=O)N1CCCC(N2CCOCC2)C1 (stereo unspecified)	x	2	-1	-3	x	x
O=C(c1cc2sccc2n1Cc1ccc(F)cc1)N1CCN(c2nc3ccccc3s2)CC1	84*	4	23	41	100*	25
Oc1ccc(C(=S)N2CCN(c3cccc(Cl)c3)CC2)cc1	5	11	x	13	2	-14
CCc1nc(CNC(=O)C2CCC(=O)N(CCc3cccc(F)c3)C2)no1 (stereo unspecified)	x	6	-12	-8	-1	10
CC1=Nc2ccccc2/C1=C\c1nc(-c2ccc(F)cc2)oc1O	9	13	81*	-2	-5	8

Screens: PubChem BioAssay, several laboratories
